Experimental findings from publication PMC7442688 (Nature chemical biology, 2020) are described below.

The structures appear in SMILES notation.

This assay concerns the target T1, purified mLYPLAL1 (Mus musculus, UniProt Q3UFF7).
T1 sequence (Q3UFF7 1-239): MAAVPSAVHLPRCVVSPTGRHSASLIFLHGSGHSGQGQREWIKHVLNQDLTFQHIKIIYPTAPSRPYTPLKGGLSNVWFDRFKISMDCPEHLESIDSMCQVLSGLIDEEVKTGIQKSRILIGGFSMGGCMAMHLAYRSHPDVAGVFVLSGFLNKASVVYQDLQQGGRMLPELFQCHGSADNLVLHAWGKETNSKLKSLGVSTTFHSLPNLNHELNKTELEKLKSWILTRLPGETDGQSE
Nature of the assay: NanoDSF thermal stability assay. The note with it: recombinant mLYPLAL1. It is filed as binding. The method, boiled down:
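Purified mouse LYPLAL1 (2.3 μM final) in PBS pH 7.4 with varying test compound concentrations (2% DMSO final) in capillaries. Intrinsic-fluorescence nanoDSF over a 20–95°C ramp at 1°C/min. Kd estimated by isothermal analysis of the unfolding data.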

`COc1ccc(S(=O)(=O)n2nc(NCc3ccc(Cl)cc3)nc2N)cc1` [Compound 80, 3-(4-chlorobenzyl)amino-1-((4-methoxyphenyl)sulfonyl)-5-amino-1H-1,2,4-triazole]: the “effect on thermal stability of mLYPLAL1” value is recorded as “not seen”.
